A selection: hits, their analogues and other compounds. The true share with any hit is near 6.4%.
GRIN3A LBD mod: modulators (binders) of human NR3A ligand-binding domain | NR3A LBD differential scanning fluorimetry, Tm shift; 0% = protein alone, 100% = glycine-bound protein | Tm shift relative to glycine control, % at 25 µM | 340,000 tested, 2.5% active | AID 1259313;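 active = melting temperature shift of at least 10% of the positive control shift, at one fixed dose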
MPTP block: permeability transition pore inhibition; isolated mouse mitochondria, Ca2+ swelling absorbance, 30 min; inhibition, % at 10 µM; 360,000 tested, 1.4% active;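 active = inhibition of 50% or more, scaled per plate between neutral and stimulator controls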
EBV gp42 inh: EBV gp42 inhibition; Fluorescence polarization binding assay, mP read-out; inhibition, % (tested at 21.74 µM); 220,000 tested, 0.42% active; AID 1085; in the data active = inhibition above about 50%
Target sequence (Q1HVG2 whole entry, looked up): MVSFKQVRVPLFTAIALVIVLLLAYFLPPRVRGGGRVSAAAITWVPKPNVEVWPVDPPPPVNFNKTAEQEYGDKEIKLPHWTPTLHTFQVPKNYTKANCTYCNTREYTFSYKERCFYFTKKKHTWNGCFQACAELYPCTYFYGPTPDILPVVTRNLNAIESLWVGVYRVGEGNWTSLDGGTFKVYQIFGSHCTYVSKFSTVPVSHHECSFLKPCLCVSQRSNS
CHOP inh: CHOP inhibition in unfolded protein response. inhibition, % at 10 µM. AID 2732. 220,000 tested, 3.8% active. CHO-K1 CHOP-promoter luciferase, tunicamycin-induced, 15-18 h;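 active = compounds that reduced the stress-induced luciferase reporter signal by more than about 70% of percent inhibition, limit read from the data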
TbMetRS inhib: Trypanosoma brucei MetRS inhibition; inhibition, % at 11.9 µM; 360,000 tested, 0.4% active; purified T. brucei MetRS, ATP depletion, Kinase-Glo luminescence; AID 624268;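 active = inhibition above a per-plate cutoff of the control wells' mean inhibition plus 3 SD, cut at about 5.5% in these data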
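Test system: purified T. brucei MetRS enzyme. Also added: ATP, methionine and E. coli bulk tRNA substrates. Compound: 11.9 µM single point. Schedule: 15 min enzyme-compound preincubation, 2 h reaction, 10 min detection, 25 °C. Signal: luciferase luminescence of residual ATP, Kinase-Glo. Evaluation: percent inhibition versus plate control medians. Controls: DMSO wells, low control.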
WT yeast gro inh: growth inhibition of WT yeast, mitochondrial fusion screen. mitochondrial fusion phenotypic screen, WT strain. inhibition, % at 10 µM. 190,000 tested, 2.1% active. AID 1362; in the data active = inhibition above about 58%; tested in S. cerevisiae
Hits are given with their value; – = inactive; · = no result given.

SMILES	GRIN3A LBD mod	MPTP block	EBV gp42 inh	CHOP inh	TbMetRS inhib	WT yeast gro inh
CCOC(=O)c1c(NC(=O)CC2Nc3cc(C)c(C)cc3NC2=O)sc(C)c1C (stereo not given)	–	–	–	73.7	–	–
COC(=O)C1=C(C)NC2=C(C1c1ccc(O)cc1)S(=O)(=O)c1ccccc12 (stereo not given)	–	–	–	–	–	–
Cc1ccc2sc(N(CCCN(C)C)C(=O)c3ccc(S(=O)(=O)N4CCOCC4)cc3)nc2c1C	–	–	·	·	–	·
C#CCN(C)CC/C=C1\c2ccccc2CSc2ccccc21	–	–	–	–	–	69.8
Cc1ccc(NC(=O)CCC(=O)OCC(=O)c2ccc(Oc3ccc([N+](=O)[O-])cc3)cc2)cc1C	–	–	–	–	–	66
Cc1cc(NC(=O)c2sccc2C)n(-c2nc3ccccc3[nH]2)n1	–	–	–	–	–	78.8
N#Cc1sc(NCc2cccc(Cl)c2)nc1Cl	–	–	·	·	–	·
O=C(CNc1ccccc1F)Nc1cc(S(=O)(=O)N2CCCCC2)ccc1Cl	–	–	·	·	–	·
CCCCn1c(-c2csc(C(C)C)c2)n[nH]c1=S	–	–	–	–	–	65.1
CC(=O)Nc1ccc(S(=O)(=O)NC2(C(F)(F)F)NC(=O)N(c3ccc(C)cc3)C2=O)cc1 (stereo not given)	10.3	–	·	·	–	·
COc1ccc(C2Nc3ccccc3C(=O)N2NS(=O)(=O)c2ccc(C)cc2)cc1 (stereo not given)	–	–	–	–	–	–
COCCn1c(SCC(=O)Nc2sccc2C(N)=O)nc2cc(Cl)ccc2c1=O	37.5	–	–	–	–	–
CCOC(=O)/C(=N\Nc1ccc(Cl)cc1)c1csc(Nc2ccccc2)n1	26.7	–	–	–	–	–
COc1ccc(-n2nnc3c(=O)n(CC(=O)N4CCCc5ccccc54)cnc32)cc1	12	–	·	·	–	–
CC(OC(=O)CCCN=C1NS(=O)(=O)c2ccccc21)C(=O)NC1CCCCC1C (stereo not given)	–	–	·	·	–	·
C(=N\N1CCN(C(c2ccccc2)c2ccccc2)CC1)/c1ccc2c(c1)OCO2	–	–	–	–	–	–
O=C(N/N=C/c1ccc(Cl)cc1)c1cc(-c2cccnc2)nc2ccccc12	–	–	–	83.9	–	–
O=C(OCCN1CCCCC1)C1(c2ccccc2)CCCC1	–	–	–	–	–	–
Cc1ccc(S(=O)(=O)N2c3ccccc3OC(C(=O)OC(C)(C)C)(C(=O)OC(C)(C)C)C2CC(=O)c2ccccc2)cc1 (stereo not given)	·	–	·	·	–	·
C/C=C/Cn1c(SCc2ccc(C)cc2)nc2c1c(=O)[nH]c(=O)n2C	–	–	–	94.2	–	–
O=C(Nc1ccc(NC(=O)c2ccccc2F)cc1)c1cccs1	22	–	·	·	–	·
Cc1ccc(S(=O)(=O)N(C)CC(=O)OCC(=O)NC(c2ccccc2)c2ccccc2)cc1	24	–	–	–	–	–
Cc1nc(-c2cccs2)ccc1C(=O)O	–	–	–	–	–	–
N#CCCN1CCN(Cc2cc(-c3ccccc3)ccc2O)CC1	–	–	–	–	–	–
Cn1c(NCc2ccccc2)nc2c1c(=O)n(Cc1ccc(Br)cc1)c(=O)n2C	–	–	–	72.0	–	–
SMILES	GRIN3A LBD mod	MPTP block	EBV gp42 inh	CHOP inh	TbMetRS inhib	WT yeast gro inh
O=C(NCCc1ccc(Cl)cc1)c1ncn[nH]1	–	–	–	–	–	90.9
CCOC(=O)c1c(NC(=O)COC(=O)C2CC2C)sc(C)c1C (stereo not given)	–	–	–	70.2	–	–
COc1ccccc1-n1cnc2c(c1=O)c1nc3ccccc3nc1n2-c1ccc(C)c(C)c1	–	–	–	84	–	–
O=C(COc1ccc(Cl)cc1Cl)NN=C1c2ccccc2-c2ccccc21	–	–	–	85	–	–
Cc1cc(SCc2ccc(F)cc2)nc(=O)[nH]1	–	–	·	·	–	·
COc1ccc(Nc2cc(Nc3ccc(OC)cc3)ncn2)cc1	16	–	·	·	–	·
COc1ccccc1NC(=O)c1sc2ncn(CC(=O)Nc3ccccc3)c(=O)c2c1C	–	–	·	·	–	·
CCOC(=O)C(=NC1CCS(=O)(=O)C1)NNc1ccccc1Cl (stereo not given)	–	–	–	–	–	·
Cc1onc(-c2c(F)cccc2Cl)c1C(=O)OCN1C(=O)c2ccccc2C1=O	–	–	–	–	–	–
CSc1nc2ccc3nc(NC(=O)c4cccs4)sc3c2s1	28	–	–	–	–	–
Cc1nc(SCC(=O)Nc2nc3ccccc3s2)c(C#N)c(C)c1C	–	–	–	102.4	–	–
O=C(O)c1cccc(N2C(=O)/C(=C/c3ccc(SCc4ccc(Cl)cc4)o3)SC2=S)c1	15	–	–	75	–	–
CC12CCC(C(=O)Nc3nc4ccc(Br)cc4s3)(OC1=O)C2(C)C (stereo not given)	–	–	–	–	–	65.8
O=c1c2ccccc2[nH]c(=S)n1Cc1ccc2c(c1)OCO2	–	–	–	–	–	–
CCc1c(C)c(C#N)c2nc3ccccc3n2c1-n1nc(C)cc1C	–	–	–	–	–	–
CCS(=O)(=O)N1CCN(c2ccc([N+](=O)[O-])c(N3CCOCC3)c2)CC1	16	–	–	–	–	–
CC(=O)OC1CCC2C3CCc4cc(O)ccc4C3CCC12C (stereo not given)	–	–	·	·	–	·
COc1cccc(NS(=O)(=O)c2ccc(S(=O)(=O)N3CCCC3)cc2)c1	–	–	·	·	–	·
Cc1cc(/C=C2\SC(=S)NC2=O)c(C)n1-c1cccc(O)c1	–	–	–	–	–	·
CC(C)c1ccc(-c2nc3ccccc3s2)cc1	–	–	–	93	–	·
Cc1ccc(NS(=O)(=O)c2ccc(NC(=O)CSc3ccc(Cl)cc3)cc2)c(C)c1	22.6	–	–	70.3	–	–
COC(=O)c1ccc(OCc2nn[nH]n2)cc1	–	–	·	·	–	·
CCC(=O)Nc1ccc(C(=O)Nc2ccc(Br)cc2F)cc1	–	–	–	–	–	–
CCOC(=O)c1ccc(N2C(=O)c3n[nH]c(-c4ccco4)c3C2c2cccc([N+](=O)[O-])c2)cc1 (stereo not given)	24	–	–	71	–	–
O=[N+]([O-])c1cccc(S(=O)(=O)Nc2ccccn2)c1	·	–	·	·	–	·
SMILES	GRIN3A LBD mod	MPTP block	EBV gp42 inh	CHOP inh	TbMetRS inhib	WT yeast gro inh
COc1ccc(OC)c(C(C[N+](=O)[O-])c2c(C)cc3ccccn23)c1 (stereo not given)	–	–	·	·	–	·
CCOc1ccc2nc(NC(=O)c3ccccn3)sc2c1	–	–	–	–	–	·
COc1ccc(/C=N/NC(=O)c2ccc(Br)cc2)cc1CN1CCOCC1	–	–	–	–	–	·
Nc1ccccc1Sc1ccccc1[N+](=O)[O-]	–	–	–	–	–	–
FC(F)(F)c1cc(Cl)c2nc(-c3ccccc3)c(Cc3cccc(Cl)c3)n2c1	·	–	·	·	–	·
O=C(OCc1nc2ccsc2c(=O)[nH]1)c1ccco1	–	–	·	·	–	·
Cc1sc(/C=C2\C(=O)ON=C2c2ccccc2)cc1Br	·	·	–	88	·	–

Source: PubChem BioAssay (several laboratories)
